According to paper PMC5795620 (Journal of medicinal chemistry, 2017):
Each block holds one compound with its values, some of them ahead of it.

Tests used:
EcoHIV-infected mice = experiment: Radial arm water maze in EcoHIV-infected mice; assay type: in vivo, mouse; conditions: control for visual or motor function; 1 mg/kg, ip, qod
Procedure, shortened: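 Male C57BL/6J mice, 5 weeks old, randomized (n = 8/group) to drug or saline starting 1 day before ip EcoHIV (2 × 106 pg p24) or sham PBS inoculation. Dosing continued through 30-day infection and testing. From day 30 p.i., six-lane opaque-water RAWM with visual cues. After hidden-platform trials, latency to a visible platform measured in the same context.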

EcoHIV = EcoHIV viral load in spleen and brain by qPCR; assay type: in vivo, mouse; conditions: EcoHIV-infected mice, 1 mg/kg, ip, qod
[1] = Overt toxicity observation in mice during 14 treatment; assay type: in vivo, mouse; conditions: 1 mg/kg, ip, qod over infection period and testing
[2] = Metabolic stability in swine brain homogenate; assay type: in vitro ADME; conditions: 10 μM, 0-60 min
[3] = nonhuman primate, systemic administration; cited from earlier work
[4] = Metabolic stability in mouse plasma; assay type: in vitro ADME; conditions: representative chromatogram (Figure S1)
[5] = Metabolic stability in swine plasma; assay type: in vitro ADME; conditions: 60 min incubation in swine plasma

Metabolic lability in swine brain homogenate (in words) [2]: moderately labile
Compound: CC(C)OC(=O)[C@H](CCC(=O)C=[N+]=[N-])NC(=O)O[C@H](C)OC(=O)C(C)(C)C [Compound 13b, Isopropyl 6-Diazo-5-oxo-2-(((1-(pivaloyloxy)ethoxy)-carbonyl)amino)hexanoate]
Enhancement in the CSF-to-plasma ratio of 14 exposure relative to equimolar 14 [3]: about 10 fold

Stability in swine plasma (in words) [5]: labile
Compound: CC(C)OC(=O)[C@H](CCC(=O)C=[N+]=[N-])NC(=O)OCOC(=O)C(C)(C)C [Compound 13a, Isopropyl 6-Diazo-5-oxo-2-((((pivaloyloxy)methoxy)-carbonyl)amino)hexanoate]

The next lines start with the compound.

Compound: [N-]=[N+]=CC(=O)CC[C@H](N)C(=O)O [Compound 14, 6-diazo-5-oxo-L-norleucine]
RAWM escape latency to a visible platform (EcoHIV-infected mice): no effect
EcoHIV viral load in the brain (EcoHIV): no effect
EcoHIV viral load in the spleen (DNA copies) (EcoHIV; p = 0.022): slight increase
Overt signs of toxicity (diarrhea, weight loss) [1]: no mice exhibited overt signs of toxicity

Compound: CC(C)OC(=O)[C@H](CCC(=O)C=[N+]=[N-])NC(=O)OC(OC(=O)C(C)(C)C)C(C)C (mixture of isomers) [Compound 13c, Isopropyl 6-Diazo-2-(((2-methyl-1-(pivaloyloxy)propoxy)-carbonyl)amino)-5-oxohexanoate]
Metabolic lability in swine brain homogenate (in words) [2]: readily biotransformed

Compound: CC(C)OC(=O)[C@H](CCC(=O)C=[N+]=[N-])NC(=O)OC(C)(C)OC(=O)C(C)(C)C [Compound 13e, Isopropyl 6-Diazo-5-oxo-2-((((2-(pivaloyloxy)propan-2-yl)-oxy)carbonyl)amino)hexanoate]
Metabolic lability in swine brain homogenate (in words) [2]: mostly stable

Compound: CC(C)OC(=O)[C@H](CCC(=O)C=[N+]=[N-])NC(=O)OC(OC(=O)C(C)(C)C)c1ccccc1 (some centres unmarked) [Compound 13d, Isopropyl 6-Diazo-5-oxo-2-(((phenyl(pivaloyloxy)methoxy)-carbonyl)amino)hexanoate]
Time to complete conversion to 14 in mouse plasma [4]: ≤ 10 min
Metabolic lability in swine brain homogenate (in words) [2]: readily biotransformed
